Source: ChEMBL document CHEMBL1158182, “Antifungal activity of chalcones: a mechanistic study using various yeast strains” (Eur J Med Chem, 2008)

Tests used:
Format in all cases: functional
Saccharomyces cerevisiae [1] = test: Antifungal activity against haploid Saccharomyces cerevisiae 1S by agar dilution method
Summary of the method: (§1)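 S. cerevisiae and K. lactis strains were tested by agar dilution on rich YPD agar at 30 °C. Compound stocks in 96% EtOH were added to the medium to give […]. Cells were suspended in water, serially diluted to 10^9–10^3 cells/ml, and plated with a metal replicator. MIC was read from growth.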

Saccharomyces cerevisiae [2] = test: Antifungal activity against haploid Saccharomyces cerevisiae 1169 by agar dilution method; summary of the method: as §1
Saccharomyces cerevisiae [3] = test: Antifungal activity against haploid Saccharomyces cerevisiae 2180 by agar dilution method; summary of the method: as §1
Saccharomyces cerevisiae [4] = test: Antifungal activity against diploid Saccharomyces cerevisiae 1a by agar dilution method; summary of the method: as §1
Saccharomyces cerevisiae [5] = test: Antifungal activity against diploid Saccharomyces cerevisiae 29a by agar dilution method; summary of the method: as §1
Saccharomyces cerevisiae [6] = test: Antifungal activity against haploid Saccharomyces cerevisiae Sigma 1278b by agar dilution method; summary of the method: as §1
Saccharomyces cerevisiae [7] = test: Antifungal activity against haploid Saccharomyces cerevisiae FY4 by agar dilution method; summary of the method: as §1
Saccharomyces cerevisiae [8] = test: Antifungal activity against haploid Saccharomyces cerevisiae 10560-6B by agar dilution method; summary of the method: as §1
Saccharomyces cerevisiae [9] = test: Antifungal activity against haploid Saccharomyces cerevisiae YSH1170 by agar dilution method; summary of the method: as §1
Saccharomyces cerevisiae [10] = test: Antifungal activity against haploid Saccharomyces cerevisiae YSH1171 by agar dilution method; summary of the method: as §1
Ogataea angusta [11] = test: Antifungal activity against Hansenula polymorpha WT1 with ade1 ura3 genotype by agar dilution method
Summary of the method: (§2)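 H. polymorpha strains were tested by agar dilution on rich YPD agar at 37 °C. Compound stocks in 96% EtOH were mixed into the medium to give […]. Cells were suspended in water, serially diluted to 10^9, 10^7, 10^5 and 10^3 cells/ml, and applied to the agar with a metal replicator. MIC was read from growth.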

Ogataea angusta [12] = test: Antifungal activity against Hansenula polymorpha WT2 with ade1 met6 genotype by agar dilution method; summary of the method: as §2
Ogataea angusta [13] = test: Antifungal activity against Hansenula polymorpha CD1 with ade1 leu2 cds1 genotype by agar dilution method; summary of the method: as §2
Ogataea angusta [14] = test: Antifungal activity against Hansenula polymorpha CD2 with ade1 leu2 cds2 genotype by agar dilution method; summary of the method: as §2
Ogataea angusta [15] = test: Antifungal activity against Hansenula polymorpha CD3 with ade1 leu2 cds3 genotype by agar dilution method; summary of the method: as §2
Ogataea angusta [16] = test: Antifungal activity against Hansenula polymorpha 2a with arg1 leu2 ura3 cys1 genotype by agar dilution method; summary of the method: as §2
Ogataea angusta [17] = test: Antifungal activity against Hansenula polymorpha 2b with arg1 ade1 leu2 genotype by agar dilution method; summary of the method: as §2
Ogataea angusta [18] = test: Antifungal activity against Hansenula polymorpha D22 with arg1/arg1 ade1/ADE1 leu2/leu2 URA3/ura3 CYS1/cys1 genotype by agar dilution method; summary of the method: as §2
Ogataea angusta [19] = test: Antifungal activity against Hansenula polymorpha M2 with met2 genotype by agar dilution method; summary of the method: as §2
Ogataea angusta [20] = test: Antifungal activity against Hansenula polymorpha MC1 with met2 cys1 genotype by agar dilution method; summary of the method: as §2
Ogataea angusta [21] = test: Antifungal activity against Hansenula polymorpha AS1 with arg1 gsh2delta genotype by agar dilution method; summary of the method: as §2
Ogataea angusta [22] = test: Antifungal activity against Hansenula polymorpha M4 with met4 genotype by agar dilution method; summary of the method: as §2
Ogataea angusta [23] = test: Antifungal activity against Hansenula polymorpha AU05 with ade3 ura3 genotype by agar dilution method; summary of the method: as §2
Ogataea angusta [24] = test: Antifungal activity against Hansenula polymorpha R3 with rgh3 genotype by agar dilution method; summary of the method: as §2
Ogataea angusta [25] = test: Antifungal activity against Hansenula polymorpha CRD2 with leu2 CDR2 genotype by agar dilution method; summary of the method: as §2
Kluyveromyces lactis [26] = test: Antifungal activity against Kluyveromyces lactis 2-18B with MATalpha metA1 ura3 leu2 genotype by agar dilution method; summary of the method: as §1
Kluyveromyces lactis [27] = test: Antifungal activity against Kluyveromyces lactis 1-6A with MATalpha uraA lys arg genotype by agar dilution method; summary of the method: as §1
Kluyveromyces lactis [28] = test: Antifungal activity against Kluyveromyces lactis 2-19B with MATalpha ura lys arg genotype by agar dilution method; summary of the method: as §1

Measured: MIC

O=C(/C=C/c1ccc(Cl)cc1)c1ccc(Cl)cc1 [4',4-DICHLOROCHALCONE]
> 40 µg/mL: all assays above

O=C(/C=C/c1ccc(O)c(O)c1)c1ccc(Cl)cc1
> 40 µg/mL: all assays above

COc1cccc(/C=C/C(=O)c2ccc(Cl)cc2)c1O
> 40 µg/mL: all assays above

CC(=O)Nc1ccc(/C=C/C(=O)c2ccc(Cl)cc2)cc1
> 40 µg/mL: all assays above

O=C(/C=C/c1ccccc1)c1ccc(Cl)cc1
> 40 µg/mL: all assays above

O=C(/C=C/C=C/c1ccccc1)c1ccc(Cl)cc1
> 40 µg/mL: all assays above
